Measurements published in ChEMBL document CHEMBL2016521, “Preparation, gram-negative antibacterial activity, and hydrolytic stability of novel siderophore-conjugated monocarbam diols” (ACS Med Chem Lett, 2011).
Values after ≈ are worked out from the molar mass of the structure shown. Each block holds one compound with its values, some of them ahead of it.

Assays:
Klebsiella pneumoniae [1] = experiment: Antibacterial activity against Klebsiella pneumoniae 1000-02; type: functional
Pseudomonas aeruginosa [2] = experiment: Antibacterial activity against Pseudomonas aeruginosa; type: functional
Acinetobacter baumannii = experiment: Antibacterial activity against Acinetobacter baumannii AB-3167; type: functional
Pseudomonas aeruginosa [3] = experiment: Antibacterial activity against Pseudomonas aeruginosa isolate 1091-05; type: functional
Pseudomonas aeruginosa [4] = experiment: Antibacterial activity against imipenem-sensitive Pseudomonas aeruginosa isolate 1091-05 infected in sc dosed neutropenic-C3H/HeN mouse assessed as mouse survival administered 4 hrs post infection followed by BID dosing for two days measured on day 10; type: functional; settings: isolate 1091-05, sc, read-out: PD50
Pseudomonas aeruginosa [5] = experiment: Antibacterial activity against imipenem-sensitive Pseudomonas aeruginosa isolate 1091-05 infected in ip dosed SF-1 mouse assessed as survival of animal administered 0.5 and 4 hrs post infected measured on day 4; type: functional; settings: isolate 1091-05, ip, read-out: PD50
Serratia marcescens = experiment: Antimicrobial activity against Serratia marcescens; type: functional
[6] = tested on: Stenotrophomonas maltophilia; experiment: Antimicrobial activity against Stenotrophomonas maltophilia; type: functional
Citrobacter freundii = experiment: Antimicrobial activity against Citrobacter freundii; type: functional
Acinetobacter sp. = experiment: Antimicrobial activity against Acinetobacter sp.; type: functional
Klebsiella aerogenes = experiment: Antimicrobial activity against Enterobacter aerogenes; type: functional
Klebsiella pneumoniae [7] = experiment: Antimicrobial activity against carbapenemase-producing Klebsiella pneumoniae; type: functional
[8] = Chemical stability of the compound in phosphate buffer at pH 6 at 1 uM after 24 hrs by HPLC analysis; type: physicochemical; settings: pH 6, 24 h
Summary of the method: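 Hydrolytic stability of the β-lactam ring was measured in aqueous buffer at pH 6.0 and 37 °C.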

[9] = Chemical stability of the compound in phosphate buffer at pH 8 assessed as drug degradation at 1 uM after 100 hrs by HPLC analysis; type: physicochemical; settings: read-out: Drug degradation
Summary of the method: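 Hydrolytic β-lactam ring-opening was followed in aqueous buffer at pH 8.0 and 37 °C over a 100 h incubation. The read-out was percent degradation.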

Pseudomonas aeruginosa [10] = experiment: Antibacterial activity against low inoculum imipenem-sensitive Pseudomonas aeruginosa isolate 1091-05 infected in sc dosed neutropenic-C3H/HeN mouse assessed as mouse survival administered 4 hrs post infection followed by BID dosing for two days measured on day 10; type: functional; settings: isolate 1091-05, sc, read-out: PD50
Pseudomonas aeruginosa [11] = experiment: Antibacterial activity against Pseudomonas aeruginosa clinical isolate; type: functional
Klebsiella pneumoniae [12] = experiment: Antimicrobial activity against Klebsiella pneumoniae clinical isolate; type: functional
Pseudomonas aeruginosa [13] = experiment: Antibacterial activity against metallo-beta-lactamase producing Pseudomonas aeruginosa; type: functional
[14] = Fraction unbound in mouse plasma at 1 uM by LC-MS/MS analysis; type: ADME, cell-free
Pseudomonas aeruginosa [15] = experiment: Antibacterial activity against Pseudomonas aeruginosa cystic fibrosis isolate; type: functional
Escherichia coli [16] = experiment: Antimicrobial activity against Escherichia coli clinical isolate; type: functional
Escherichia coli [17] = experiment: Antimicrobial activity against CTX-M-positive extended spectrum beta-lactamase-producing Escherichia coli; type: functional
Klebsiella pneumoniae [18] = experiment: Antimicrobial activity against extended spectrum beta-lactamase-producing Klebsiella pneumoniae; type: functional
Escherichia coli [19] = experiment: Antimicrobial activity against extended spectrum beta-lactamase-producing Escherichia coli; type: functional

SMILES: CC(C)(O/N=C(\C(=O)N[C@H]1CN(C(=O)[N-]S(=O)(=O)n2nc(-c3cc(=O)c(O)c[nH]3)n(CC(N)=O)c2=O)C1=O)c1csc(N)n1)C(=O)[O-].[Na+].[Na+]
MIC (Klebsiella pneumoniae [1]): 1 mg/L
MIC90 (Pseudomonas aeruginosa [2]): 1 mg/L
MIC (Acinetobacter baumannii): 1 mg/L
MIC (Pseudomonas aeruginosa [3]): 0.125 mg/L
ED50 (Pseudomonas aeruginosa [4]): 25 mg/kg

SMILES: C[C@H]1[C@H](NC(=O)/C(=N\OC(C)(C)C(=O)O)c2csc(N)n2)C(=O)N1S(=O)(=O)O [AZTREONAM]
ED50 (Pseudomonas aeruginosa [5]): > 50 mg/kg
MIC50 (Serratia marcescens): 0.5 mg/L (≈ 1.15 µM)
MIC90 (Serratia marcescens): > 64 mg/L
MIC50 [6]: > 64 mg/L
MIC90 [6]: > 64 mg/L
MIC (Acinetobacter baumannii): 32 mg/L (≈ 73.5 µM)
MIC (Pseudomonas aeruginosa [3]): 8 mg/L (≈ 18.4 µM)
MIC50 (Citrobacter freundii): 0.25 mg/L (≈ 0.574 µM)
MIC90 (Citrobacter freundii): 64 mg/L (≈ 147 µM)
ED50 (Pseudomonas aeruginosa [4]): > 200 mg/kg
MIC50 (Acinetobacter sp.): 32 mg/L (≈ 73.5 µM)
MIC90 (Acinetobacter sp.): > 64 mg/L
MIC90 (Klebsiella aerogenes): 64 mg/L (≈ 147 µM)

SMILES: C[C@@H](O)Cn1c(-c2cc(=O)c(O)c[nH]2)nn(S(=O)(=O)[N-]C(=O)N2C[C@H](NC(=O)/C(=N\OC(C)(C)C(=O)[O-])c3csc(N)n3)C2=O)c1=O.[Na+].[Na+]
ED50 (Pseudomonas aeruginosa [5]): < 1 mg/kg
MIC (Klebsiella pneumoniae [1]): 0.5 mg/L
MIC90 (Pseudomonas aeruginosa [2]): 1 mg/L
MIC (Acinetobacter baumannii): 1 mg/L
MIC (Pseudomonas aeruginosa [3]): 0.125 mg/L
ED50 (Pseudomonas aeruginosa [4]): 32.7 mg/kg

SMILES: COCCn1c(-c2cc(=O)c(O)c[nH]2)nn(S(=O)(=O)[N-]C(=O)N2C[C@H](NC(=O)/C(=N\OC(C)(C)C(=O)[O-])c3csc(N)n3)C2=O)c1=O.[Na+].[Na+]
MIC (Klebsiella pneumoniae [1]): 0.5 mg/L
MIC90 (Pseudomonas aeruginosa [2]): 1 mg/L
MIC (Acinetobacter baumannii): 4 mg/L
MIC (Pseudomonas aeruginosa [3]): 0.5 mg/L
ED50 (Pseudomonas aeruginosa [4]): > 70.8 mg/kg

SMILES: C[C@H](O)Cn1c(-c2cc(=O)c(O)c[nH]2)nn(S(=O)(=O)[N-]C(=O)N2C(=O)[C@@H](NC(=O)/C(=N\OC(C)(C)C(=O)[O-])c3csc(N)n3)[C@@H]2C)c1=O.[Na+].[Na+]
MIC (Klebsiella pneumoniae [1]): 1 mg/L
MIC90 (Pseudomonas aeruginosa [2]): 0.5 mg/L
MIC (Acinetobacter baumannii): 4 mg/L
MIC (Pseudomonas aeruginosa [3]): 0.25 mg/L
ED50 (Pseudomonas aeruginosa [4]): 21.3 mg/kg

MIC (Pseudomonas aeruginosa [3]): 8 mg/L
SMILES: Cc1cc(Cn2c(-c3cc(=O)c(O)c[nH]3)nn(S(=O)(=O)[N-]C(=O)N3C[C@H](NC(=O)/C(=N\OC(C)(C)C(=O)[O-])c4csc(N)n4)C3=O)c2=O)nn1C.[Na+].[Na+]

SMILES: CC(C)(O/N=C(\C(=O)N[C@H]1CN(C(=O)[N-]S(=O)(=O)n2nc(-c3cc(=O)c(O)c[nH]3)n(C[C@@H]3CCCO3)c2=O)C1=O)c1csc(N)n1)C(=O)[O-].[Na+].[Na+]
ED50 (Pseudomonas aeruginosa [5]): 2.8 mg/kg
MIC (Klebsiella pneumoniae [1]): 0.5 mg/L
MIC (Acinetobacter baumannii): 2 mg/L
MIC (Pseudomonas aeruginosa [3]): 0.5 mg/L
ED50 (Pseudomonas aeruginosa [4]): > 100 mg/kg

SMILES: CC(C)(O/N=C(\C(=O)N[C@H]1CN(C(=O)[N-]S(=O)(=O)n2nc(-c3cc(=O)c(O)c[nH]3)n(C[C@@H](O)CO)c2=O)C1=O)c1csc(N)n1)C(=O)[O-].[Na+].[Na+]
ED50 (Pseudomonas aeruginosa [5]): < 1 mg/kg
MIC (Klebsiella pneumoniae [1]): 0.5 mg/L
MIC50 (Serratia marcescens): 0.125 mg/L
MIC90 (Serratia marcescens): 0.5 mg/L
MIC50 [6]: 1 mg/L
MIC90 [6]: 2 mg/L
MIC50 (Klebsiella pneumoniae [7]): 0.5 mg/L
MIC90 (Klebsiella pneumoniae [7]): 8 mg/L
Stability [8]: Stable
MIC90 (Pseudomonas aeruginosa [2]): 0.5 mg/L
degraded at 100 h, 1 µM [9]: 50%
ED50 (Pseudomonas aeruginosa [10]): 6.9 mg/kg
MIC50 (Pseudomonas aeruginosa [11]): 0.125 mg/L
MIC90 (Pseudomonas aeruginosa [11]): 0.5 mg/L
MIC (Acinetobacter baumannii): 0.5 mg/L
MIC50 (Klebsiella pneumoniae [12]): 0.5 mg/L
MIC90 (Klebsiella pneumoniae [12]): 8 mg/L
MIC50 (Pseudomonas aeruginosa [13]): 0.125 mg/L
MIC90 (Pseudomonas aeruginosa [13]): 0.5 mg/L
MIC (Pseudomonas aeruginosa [3]): 0.125 mg/L
fraction unbound at 1 µM [14]: 0.46
MIC50 (Pseudomonas aeruginosa [15]): 0.125 mg/L
MIC90 (Pseudomonas aeruginosa [15]): 0.5 mg/L
MIC50 (Escherichia coli [16]): 0.25 mg/L
MIC90 (Escherichia coli [16]): 2 mg/L
MIC50 (Escherichia coli [17]): 0.25 mg/L
MIC90 (Escherichia coli [17]): 2 mg/L
MIC50 (Citrobacter freundii): 0.5 mg/L
MIC90 (Citrobacter freundii): 2 mg/L
ED50 (Pseudomonas aeruginosa [4]): 20.6 mg/kg
MIC50 (Acinetobacter sp.): 16 mg/L
MIC90 (Acinetobacter sp.): > 64 mg/L
MIC50 (Klebsiella pneumoniae [18]): 0.5 mg/L
MIC90 (Klebsiella pneumoniae [18]): 8 mg/L
MIC50 (Klebsiella aerogenes): 0.125 mg/L
MIC90 (Klebsiella aerogenes): 0.25 mg/L
MIC50 (Escherichia coli [19]): 0.25 mg/L
MIC90 (Escherichia coli [19]): 2 mg/L

MIC (Pseudomonas aeruginosa [3]): 1 mg/L
SMILES: CCN(CC)CCn1c(-c2cc(=O)c(O)c[nH]2)nn(S(=O)(=O)[N-]C(=O)N2C[C@H](NC(=O)/C(=N\OC(C)(C)C(=O)[O-])c3csc(N)n3)C2=O)c1=O.[Na+].[Na+]

MIC (Pseudomonas aeruginosa [3]): 0.25 mg/L
SMILES: CC(C)(O/N=C(\C(=O)N[C@H]1CN(C(=O)[N-]S(=O)(=O)n2nc(-c3cc(=O)c(O)c[nH]3)n(CC(F)(F)F)c2=O)C1=O)c1csc(N)n1)C(=O)[O-].[Na+].[Na+]

MIC (Pseudomonas aeruginosa [3]): 0.25 mg/L
SMILES: CC(C)(O)Cn1c(-c2cc(=O)c(O)c[nH]2)nn(S(=O)(=O)[N-]C(=O)N2C[C@H](NC(=O)/C(=N\OC(C)(C)C(=O)[O-])c3csc(N)n3)C2=O)c1=O.[Na+].[Na+]
